Test results from publication PMC4176373 (Nucleic Acids Research, 2014).

Tests used:
mouse eIF4E(28–217) = mouse eIF4E(28–217) (Mus musculus, UniProt P63073); details: 50 mM HEPES/KOH (pH 7.2), 100 mM KCl, 20°C; cited from earlier work
[1] = tested on: human immature dendritic cells (hiDCs); assay: Luciferase expression from 5′-capped mRNAs in dendritic cells; type: cell-based; details: luciferase mRNA capped with the analog, electroporated into hiDCs
Outline: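 Luciferase mRNA made by T7 in vitro transcription with the cap dinucleotide added co-transcriptionally; plasmid DNA digested and RNA purified. Capped mRNA electroporated into human immature dendritic cells. Luciferase activity read at 2, 4, 8, 24, 48 and 72 h, in duplicate, and normalised to cell number. Time of maximal expression derived by spline interpolation of the time course.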

hDcpS [2] = molecular target: T1, hDcpS (Homo sapiens, UniProt Q96C86); details: pH 7.6, 20°C; cited from earlier work
T1 sequence (Q96C86 1-337): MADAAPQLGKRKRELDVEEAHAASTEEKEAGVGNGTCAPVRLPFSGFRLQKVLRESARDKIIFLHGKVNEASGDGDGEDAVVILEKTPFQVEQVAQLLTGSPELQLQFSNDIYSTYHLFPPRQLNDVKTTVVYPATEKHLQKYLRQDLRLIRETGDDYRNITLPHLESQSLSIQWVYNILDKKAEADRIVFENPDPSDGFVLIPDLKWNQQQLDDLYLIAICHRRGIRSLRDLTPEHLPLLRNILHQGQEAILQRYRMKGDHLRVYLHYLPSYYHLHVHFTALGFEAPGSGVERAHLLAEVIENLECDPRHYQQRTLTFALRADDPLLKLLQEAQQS

CeDcpS [3] = molecular target: T2, CeDcpS (Caenorhabditis elegans, UniProt G5EFS4); details: pH 7.6, 20°C; cited from earlier work
T2 sequence (G5EFS4 1-311): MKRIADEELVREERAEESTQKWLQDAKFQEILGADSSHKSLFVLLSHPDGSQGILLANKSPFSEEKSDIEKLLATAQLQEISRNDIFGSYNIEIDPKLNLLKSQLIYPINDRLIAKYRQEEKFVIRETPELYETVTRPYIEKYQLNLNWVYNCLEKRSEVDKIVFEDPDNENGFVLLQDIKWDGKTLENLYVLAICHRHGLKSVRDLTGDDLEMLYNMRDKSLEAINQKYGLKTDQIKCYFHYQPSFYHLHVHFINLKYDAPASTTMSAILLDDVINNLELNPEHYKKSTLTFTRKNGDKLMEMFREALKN

Stacking measurements = type: physicochemical; details: 0.1 M phosphate buffer, pH 5.2, 20°C; from fluorescence intensity of 7-methylguanosine; mean ± SD
Outline: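 Dinucleotide fluorescence intensity compared with m⁷GMP (7-methylguanosine fluorophore) in phosphate buffer, pH 5.2, at 20 °C. Stacked fraction calculated as (F_m7GMP − F_cap)/F_m7GMP, since stacking partially quenches 7-methylguanosine fluorescence. Values given as mean ± SD.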

hDcpS [4] = molecular target: T1, hDcpS; assay: HPLC-based assay of DcpS-mediated hydrolysis, Assay 2; type: biochemical; details: DcpS 200 nM, cap analog 15 μM, pH 7.6, 20 °C
CeDcpS [5] = molecular target: T2, CeDcpS; assay: HPLC-based assay of DcpS-mediated hydrolysis, Assay 2; type: biochemical; details: DcpS 200 nM, cap analog 15 μM, pH 7.6, 20 °C
Outline: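 Substrate at 15 µM sits 10 min at 20°C in 50 mM Tris HCl, 200 mM KCl, 0.5 mM EDTA, 1 mM DTT (final pH 7.6) before enzyme is added to 0.2 μM. Aliquots are heat-stopped at 97°C for 2.5 min at 10 and 90 min. Analysis is RP HPLC (methanol 0–30% in 0.1 M KH₂PO₄), reading A260 and fluorescence (ex 280/em 337 nm). Output is x = % substrate hydrolysed, with the substrate peak multiplied by 1.1. CeDcpS was E. coli-expressed and Ni-NTA-purified.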

Chain of mouse eIF4E(28–217) (P63073 28-217): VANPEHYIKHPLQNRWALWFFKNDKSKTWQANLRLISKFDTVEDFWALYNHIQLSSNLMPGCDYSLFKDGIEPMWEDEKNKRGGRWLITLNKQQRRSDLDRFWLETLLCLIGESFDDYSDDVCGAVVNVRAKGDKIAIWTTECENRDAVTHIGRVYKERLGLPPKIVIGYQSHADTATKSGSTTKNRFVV

Row | Compound | KAS (equilibrium association constant) for eIF4E (mouse eIF4E(28–217)) [µM⁻¹] | KAS for hDcpS (hDcpS [2]) | KAS for CeDcpS (CeDcpS [3]) | further results
1 | CO[C@@H]1[C@H](O)[C@@H](COP(=O)(O)OP(=O)([O-])OP(=O)(O)OC[C@H]2O[C@@H](n3cnc4c(=O)[nH]c(N)nc43)[C@H](O)[C@@H]2O)O[C@H]1n1c[n+](C)c2c(O)nc(N)nc21 [m2^7,2′-OGpppG] | 10.8 ± 0.3 | – | – | –
2 | CO[C@H]1[C@@H](O)[C@H]([n+]2cn(C)c3c(=O)[nH]c(N)nc32)O[C@@H]1COP(=O)([O-])OP(=O)(O)OP(=O)(O)OC[C@H]1O[C@@H](n2cnc3c(=O)[nH]c(N)nc32)[C@H](O)[C@@H]1O [m2^7,3′-OGpppG] | – | – | – | Time of max. (time point of maximal protein expression, functional RNA stability) [1]: 11.45 ± 0.07 h
3 | C[n+]1cn([C@@H]2O[C@H](COP(=O)(O)OP(=O)(O)O)[C@@H](O)[C@H]2O)c2nc(N)[nH]c(=O)c21 [m^7GDP, 7-methylguanosine diphosphate] | – | 114 ± 8^b μM^−1 | 97 ± 12^c μM^−1 | –
4 | C[n+]1cn([C@@H]2O[C@H](COP(=O)(O)CP(=O)(O)OP(=O)(O)OC[C@H]3O[C@@H](n4cnc5c(=O)[nH]c(N)nc54)[C@H](O)[C@@H]3O)[C@@H](O)[C@H]2O)c2nc(N)[nH]c(=O)c21 [m^7GpCH2ppG] | – | 234 ± 14^e μM^−1 | 8.6 ± 0.4^c μM^−1 | –
5 | C[n+]1cn([C@@H]2O[C@H](COP(=O)([O-])NP(=O)(O)OP(=O)(O)OC[C@H]3O[C@@H](n4cnc5c(=O)[nH]c(N)nc54)[C@H](O)[C@@H]3O)[C@@H](O)[C@H]2O)c2nc(N)[nH]c(=O)c21.N.N [m^7GpNHppG] | – | 218 ± 24^d μM^−1 | 66 ± 9^c μM^−1 | –
6 | C[n+]1cn([C@@H]2O[C@H](COP(=O)(O)OP(O)(=S)OP(=O)(O)OC[C@H]3O[C@@H](n4cnc5c(=O)[nH]c(N)nc54)[C@H](O)[C@@H]3O)[C@@H](O)[C@H]2O)c2nc(N)[nH]c(=O)c21 (some centres unmarked) [m^7GppSpG D1] | 45.0 ± 1.1 | – | – | % of stacked conformation (Stacking measurements): 61.8 ± 0.7%; Percent of cleavage, x (%) hDcpS 10 min (hDcpS [4]; reaction time 10 min): 100%; Percent of cleavage, x (%) hDcpS 90 min (hDcpS [4]; reaction time 90 min): 100%; Percent of cleavage, x (%) CeDcpS 10 min (CeDcpS [5]; reaction time 10 min): 100%; Percent of cleavage, x (%) CeDcpS 90 min (CeDcpS [5]; reaction time 90 min): 100%
7 | C[n+]1cn(C2OC(COP(=O)(O)OP(O)(=S)OP(=O)(O)OCC3OC(n4cnc5c(=O)[nH]c(N)nc54)C(O)C3O)C(O)C2O)c2nc(N)[nH]c(=O)c21 (centres unmarked) [m^7GppSpG D2] | 23.0 ± 0.4 | – | – | % of stacked conformation (Stacking measurements): 60.8 ± 0.2%
8 | C[n+]1cn([C@@H]2O[C@H](COP(=O)(O)OP(=O)(O)OP(=O)(O)OC[C@H]3O[C@@H](n4c[n+](C)c5c(=O)[nH]c(N)nc54)[C@H](O)[C@@H]3O)[C@@H](O)[C@H]2O)c2nc(N)[nH]c(=O)c21 [m^7Gpppm^7G] | 5.0 ± 0.2 | – | – | –
